From ChEMBL document CHEMBL2331445, “Chemical, biochemical and microbiological properties of a brominated nitrovinylfuran with broad-spectrum antibacterial activity” (Bioorg Med Chem, 2013)
Converted amounts (≈) assume the structure as drawn. The source made the active and inactive calls. The calls are words filed in the database; no cut-off is given here.

Legend:
[1] = Induction of GSSG formation in citrate buffer at 100 uM by RP-LC/MS analysis
[2] = system: Ca-Ski; experiment: Cytotoxicity against human CaSki cells after 72 hrs by crystal violet staining method; type: ADME, cell-based
[3] = system: MeWo; experiment: Cytotoxicity against human MeWo cells after 72 hrs by crystal violet staining method; type: ADME, cell-based
[4] = Induction of GSH-adduct formation in citrate buffer at100 uM by RP-LC/MS analysis; conditions: 100 µM
[5] = system: Staphylococcus aureus; experiment: microbe, parasite or virus in culture; type: functional; conditions: NCTC 10442
[6] = system: Dengue virus; conditions: at 50 µM
[7] = system: A-431; experiment: Cytotoxicity against human A431 cells after 72 hrs by crystal violet staining method; type: ADME, cell-based; conditions: A-431, 72 h
[8] = Inhibition of Staphylococcus aureus MurA2 expressed in Escherichia coli BL21(lambdaDE3) using UNAG and PEP as substrate incubated for 10 mins prior to PEP addition measured after 60 mins by spectrophotometric analysis
[9] = system: Escherichia coli; experiment: microbe, parasite or virus in culture; type: functional; conditions: ATCC 25922
[10] = molecular target: Methionine aminopeptidase 1 (Homo sapiens) (UniProt P53582); conditions: at 10 µM
[11] = system: CAPAN-1; experiment: Cytotoxicity against human Capan1 cells after 72 hrs by crystal violet staining method; type: ADME, cell-based; conditions: CAPAN-1, 72 h
[12] = Cytotoxicity against human Flow 2002 cells after 72 hrs by crystal violet staining method; type: ADME, cell-based; conditions: Flow 2002, 72 h
[13] = molecular target: T1, UDP-N-acetylglucosamine 1-carboxyvinyltransferase (Escherichia coli K-12, UniProt P0A749); experiment: Inhibition of Escherichia coli MurA expressed in Escherichia coli BL21(lambdaDE3) using UNAG and PEP as substrate incubated for 10 mins prior to PEP addition measured after 60 mins by spectrophotometric analysis
[14] = Inhibition of Pseudomonas aeruginosa MurA expressed in Escherichia coli BL21(lambdaDE3) using UNAG and PEP as substrate incubated for 10 mins prior to PEP addition measured after 60 mins by spectrophotometric analysis
[15] = system: Calu-6; experiment: Cytotoxicity against human Calu6 cells after 72 hrs by crystal violet staining method; type: ADME, cell-based; conditions: Calu-6, 72 h
[16] = system: HaCaT; experiment: Cytotoxicity against human HaCaT cells after 72 hrs by crystal violet staining method; type: ADME, cell-based
[17] = molecular target: Prothrombin (Homo sapiens) (UniProt P00734); conditions: at 25 µM
[18] = system: Pseudomonas aeruginosa; experiment: microbe, parasite or virus in culture; type: functional; conditions: ATCC 27853
[19] = system: Escherichia coli; conditions: at 10 µM
[20] = molecular target: Methionine aminopeptidase 2 (Homo sapiens) (UniProt P50579); conditions: at 10 µM
[21] = system: Staphylococcus aureus; experiment: microbe, parasite or virus in culture; type: functional; conditions: ATCC 25923
[22] = molecular target: UDP-N-acetylglucosamine 1-carboxyvinyltransferase (Escherichia coli K-12, UniProt P0A749, C115D); experiment: Inhibition of Escherichia coli MurA C115D mutant expressed in Escherichia coli BL21(lambdaDE3) using UNAG and PEP as substrate incubated for 10 mins prior to PEP addition measured after 60 mins by spectrophotometric analysis
[23] = Cytotoxicity against human SW707 cells after 72 hrs by crystal violet staining method; type: ADME, cell-based; conditions: SW707, 72 h
[24] = system: UDP-N-acetylglucosamine 1-carboxyvinyltransferase (Escherichia coli K-12), P0A749 [C115D]; experiment: Inhibition of Escherichia coli MurA C115D mutant expressed in Escherichia coli BL21(lambdaDE3) using UNAG and PEP as substrate at 50 to 500 uM incubated for 30 mins by 2,2'-dithiopyridine based spectrophotometric analysis
How it was run: (§1)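 MurA (wild-type or C115D) was incubated with test compound at an equimolar ratio or 10-fold excess in 50 mM Tris pH 7.8 at room temperature for 30 min. 2,2'-Dithiodipyridine was then added in 0.5 M citrate pH 4 with 6 M urea for 30 min and quenched with 4% TFA. 2-Thiopyridone was measured by HPLC at 342 nm against a compound-free control.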

[25] = molecular target: UDP-N-acetylglucosamine 1-carboxyvinyltransferase (Escherichia coli K-12) (UniProt P0A749); conditions: 100 nM
[26] = molecular target: UDP-N-acetylglucosamine 1-carboxyvinyltransferase (Escherichia coli K-12) (UniProt P0A749); conditions: 200 nM
[27] = Cytotoxicity against human lymphoblastoid cells assessed as cell vaibility at 3.4 uM; type: cell-based; conditions: read-out: Activity
[28] = Half life of the compound in citrate buffer at pH 6
[29] = molecular target: UDP-N-acetylglucosamine 1-carboxyvinyltransferase (Escherichia coli K-12) (UniProt P0A749); experiment: Inhibition of Escherichia coli MurA expressed in Escherichia coli BL21(lambdaDE3) using UNAG and PEP as substrate at 50 to 500 uM incubated for 30 mins by 2,2'-dithiopyridine based spectrophotometric analysis; how it was run: as §1
[30] = Drug degradation assessed as 5-bromofuran-2-carbaldehyde formation at 100 uM by HPLC-UV analysis in absence of MurA; type: physicochemical
How it was run: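 Test compound (100 µM) was held under standard MurA assay buffer conditions without enzyme, then stopped at several time points. HPLC-UV used a C18 column, 37 °C, and a 0.1% TFA water/acetonitrile gradient. Aldehyde formation was followed at 290 nm.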

[31] = molecular target: UDP-N-acetylglucosamine 1-carboxyvinyltransferase (Escherichia coli K-12) (UniProt P0A749); experiment: Irreversible inhibition of Escherichia coli MurA expressed in Escherichia coli BL21(lambdaDE3) using UNAG and PEP as substrate at 1.25 uM incubated up to 80 min prior to PEP addition measured after 60 mins by spectrophotometric analysis; conditions: TDE = time-dependent effect
How it was run: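 Phosphate-release MurA assay: 12 nM E. coli MurA, 250 µM UNAG, 125 µM PEP, 25 mM Tris pH 7.8, 0.1% BSA, 37 °C. The pre-incubation period of inhibitor with enzyme was varied before PEP addition. Reaction ran 60 min, was stopped with malachite green reagent, and read at 620 nm.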

[32] = Prodrug activation in citrate buffer assessed as debromination at 100 uM at pH 6 in presence of GSH; type: physicochemical; conditions: pH 6, 100 µM
How it was run: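 Inhibitor and glutathione, each at 100 µM final, in 50 mM sodium citrate pH 6.0. Aliquots were withdrawn every 30 s for 3 min and at 4 and 5 min, quenched, and analysed by reversed-phase HPLC-UV.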

[33] = Half life of the compound in Muller-Hinton medium at 100 uM at pH 5.8; type: physicochemical
How it was run: (§2)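 Compound (100 µM) was dissolved in Müller-Hinton medium (pH 7.2, or adjusted to pH 5.8) and aliquots were injected onto HPLC at different time points. Parent disappearance was read at 390 nm. Half-life came from a first-order plot of log peak area versus time, t1/2 = ln2/kobs.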

[34] = molecular target: UDP-N-acetylglucosamine 1-carboxyvinyltransferase (Escherichia coli K-12) (UniProt P0A749); experiment: Inhibition of Escherichia coli MurA expressed in Escherichia coli BL21(lambdaDE3) using UNAG and PEP as substrate at 5 uM incubated for 10 mins […] measured after 60 mins by spectrophotometric analysis
How it was run: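 MurA (12 nM) was pre-incubated with UNAG and inhibitor for 10 min at 37 °C, and the reaction was started with PEP. Final conditions: UNAG 250 µM, PEP 125 µM, 25 mM Tris pH 7.8, 0.1% BSA, 1% DMSO. After 60 min at 37 °C, malachite green/molybdate reagent was added and phosphate was read at 620 nm after 10 min. Run in triplicate.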

[35] = Half life of the compound in Muller-Hinton medium at 100 uM at pH 7.2; type: physicochemical; how it was run: as §2
[36] = Half life of the compound in tris buffer at pH 7.8
[37] = Drug degradation in Muller-Hinton medium assessed as disappearance of parent compound at 100 uM at pH 7.2 by HPLC-UV analysis; type: physicochemical; conditions: buffer, pH 7.2, 100 µM; TDE = time-dependent effect; how it was run: as §2
[38] = molecular target: T1, UDP-N-acetylglucosamine 1-carboxyvinyltransferase; experiment: Induction of Escherichia coli MurA-mediated 2-bromo-5-(2-nitrovinyl)furan formation assessed as enzyme-(R)-methyl 3-mercapto-2-(6-methoxy-2-oxo-2H-chromene-3-carboxamido)propanoate adduct level at 200 to 300 uM after 1 hr by SDS-PAGE analysis
How it was run: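 E. coli MurA was incubated with the fluorescent coumarin cysteine thiol, with or without test compound. After 1 h, aliquots were quenched in non-reducing Laemmli buffer (one sample in reducing buffer), heated to 95 °C for 3 min and run on 12% SDS-PAGE. Protein-bound fluorophore was imaged at 365 nm excitation.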

[39] = Cytotoxicity against human lymphoblastoid cells assessed as cell vaibility at 46 uM; type: cell-based; conditions: read-out: Activity

Sequence of Methionine aminopeptidase 2 (Homo sapiens) (P50579 2-478 limits assumed): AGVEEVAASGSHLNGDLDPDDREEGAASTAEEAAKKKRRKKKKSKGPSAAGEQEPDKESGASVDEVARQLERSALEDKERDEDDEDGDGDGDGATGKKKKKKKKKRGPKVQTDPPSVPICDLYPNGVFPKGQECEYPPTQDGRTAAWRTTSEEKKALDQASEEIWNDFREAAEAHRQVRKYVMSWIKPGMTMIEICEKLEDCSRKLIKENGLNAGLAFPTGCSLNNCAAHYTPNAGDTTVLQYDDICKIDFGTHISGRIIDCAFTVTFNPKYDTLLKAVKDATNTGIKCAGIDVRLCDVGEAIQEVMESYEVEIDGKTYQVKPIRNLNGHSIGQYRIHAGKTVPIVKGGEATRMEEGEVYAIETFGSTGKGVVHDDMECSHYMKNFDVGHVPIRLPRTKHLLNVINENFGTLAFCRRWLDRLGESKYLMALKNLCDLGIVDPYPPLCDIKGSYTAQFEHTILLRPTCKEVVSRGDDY
Sequence of UDP-N-acetylglucosamine 1-carboxyvinyltransferase (Escherichia coli K-12, UniProt P0A749, C115D) (P0A749 whole entry C115D): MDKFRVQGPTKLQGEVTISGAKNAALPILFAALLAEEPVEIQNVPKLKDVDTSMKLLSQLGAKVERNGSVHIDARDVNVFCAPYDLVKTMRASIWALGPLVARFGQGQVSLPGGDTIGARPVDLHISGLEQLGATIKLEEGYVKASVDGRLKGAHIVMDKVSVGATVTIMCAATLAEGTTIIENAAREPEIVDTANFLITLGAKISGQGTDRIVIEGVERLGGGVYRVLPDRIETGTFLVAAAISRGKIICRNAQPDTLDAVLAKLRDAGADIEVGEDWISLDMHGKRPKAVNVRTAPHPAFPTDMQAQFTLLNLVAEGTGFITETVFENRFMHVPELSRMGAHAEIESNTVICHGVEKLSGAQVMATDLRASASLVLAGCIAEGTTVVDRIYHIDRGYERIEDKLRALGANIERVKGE
T1 sequence (P0A749 whole entry): as the sequence (P0A749 whole entry C115D) above, with D115C counted along it
Sequence of UDP-N-acetylglucosamine 1-carboxyvinyltransferase (Escherichia coli K-12) (P0A749 whole entry): as the sequence (P0A749 whole entry C115D) above, with D115C counted along it
Sequence of UDP-N-acetylglucosamine 1-carboxyvinyltransferase (Escherichia coli K-12), P0A749 [C115D] (P0A749 whole entry C115D): as the sequence (P0A749 whole entry C115D) above

SMILES | Activity [1] | IC50 [2] [µM] | IC50 [3] [µM] | MIC [5] [µg/mL] | inhibition [6] | IC50 [7] [µM] | IC50 ([8]; read-out: IC50) [µM] | MIC [9] [µg/mL] | inhibition [10] | IC50 [11] [µM] | IC50 [12] [µM] | IC50 ([14]; read-out: IC50) [µM] | IC50 [15] [µM] | IC50 [16] [µM] | inhibition [17] | MIC [18] [µg/mL] | inhibition [19] | inhibition [20] | MIC [21] [µg/mL] | IC50 [23] [µM] | also measured
O=[N+]([O-])CBr [BROMO(NITRO)METHANE] | Not Active | 99 | 40 | 2 (≈ 14.3 µM) | inactive | 38 | 6.2 | 1 (≈ 7.15 µM) | inactive | 69 | 14 | 4 | 23 | 25 | inactive | 0.5 (≈ 3.57 µM) | 85% | 22% | 2 (≈ 14.3 µM) | 73 | Activity [4]: Active; IC50 ([13]; read-out: IC50): 4.6 µM; IC50 ([22]; read-out: IC50): 7.8 µM
C[C@@H]1O[C@@H]1P(=O)(O)O [FOSFOMYCIN] |  | ≥ 100 | ≥ 100 | 4 (≈ 29 µM) | inactive | ≥ 100 | 1.1 | 2 (≈ 14.5 µM) | inactive | ≥ 100 | ≥ 100 | 10.5 | ≥ 100 | ≥ 100 | inactive | 1 (≈ 7.24 µM) | inactive | inactive | 4 (≈ 29 µM) | ≥ 100 | inhibition [24]: inactive; inhibition [25]: tde; IC50 ([13]; read-out: IC50): 0.1 µM; inhibition [26]: inactive; IC50 [22]: Not Active
O=Cc1ccc(Br)o1 | Active | ≥ 100 | ≥ 100 | > 32 | inactive | ≥ 100 |  | > 32 | inactive | ≥ 100 | ≥ 100 |  | ≥ 100 | ≥ 100 | inactive | > 32 | inactive | inactive | > 32 | ≥ 100 | Activity [4]: Active; IC50 [8]: Not Active; IC50 [13]: Not Active; IC50 [14]: Not Active; IC50 [22]: Not Active
C=C1C(=O)O[C@@H]2/C=C(\CO)CC/C=C(\C)C[C@H](OC(=O)C(=C)[C@H](O)CO)[C@@H]12 [CNICIN] |  | ≥ 100 | ≥ 100 | > 32 | inactive | 27 | 20.4 | > 32 | inactive | 93 | 82 | 10.3 | 44 | 80 | inactive | > 32 | inactive | 9% | > 32 | ≥ 100 | IC50 [22]: Not Active
C[N+](=O)[O-] [NITROMETHANE] |  | ≥ 100 | ≥ 100 | > 32 | inactive | ≥ 100 |  | 32 (≈ 524 µM) | inactive | ≥ 100 | ≥ 100 |  | ≥ 100 | ≥ 100 | inactive | 8 (≈ 131 µM) | inactive | inactive | 8 (≈ 131 µM) | ≥ 100 | IC50 [8]: Not Active; IC50 [13]: Not Active; IC50 [14]: Not Active; IC50 [22]: Not Active
O=[N+]([O-])/C(Br)=C/c1ccc(Br)o1 | Not Active | 50 | 43 | 4 (≈ 13.5 µM) | 12% | 24 | 3.9 | 4 (≈ 13.5 µM) | inactive | 36 | 9 | 2.8 | 10 | 33 | 8% | 2 (≈ 6.74 µM) | 85% | 13% | 4 (≈ 13.5 µM) | 47 | viability at 3.4 µM [27]: > 70%; half-life [28]: 6 h; inhibition [29]: Active; Activity [4]: Not Active; Stability [30]: Unstable; inhibition [24]: Active; inhibition [31]: tde; IC50 ([13]; read-out: IC50): 2.8 µM; Drug metabolism [32]: Active; half-life at 100 µM [33]: 1 h; inhibition [34]: Active; half-life at 100 µM [35]: 8 min; half-life [36]: 0.5 h; Drug degradation [37]: tde; IC50 ([22]; read-out: IC50): 18.7 µM; Drug metabolism [38]: Active
O=[N+]([O-])/C=C/c1ccc(Br)o1 | Active | 18 | 21 | 2 (≈ 9.17 µM) | 26% | 12 | 20.7 | 2 (≈ 9.17 µM) | inactive | 19 | 6 | 20.3 | 5 | 15 | 19% | 4 (≈ 18.3 µM) | 30% | 7% | 2 (≈ 9.17 µM) | 22 | half-life [28]: 116 h; Activity [4]: Not Active; IC50 ([13]; read-out: IC50): 27.3 µM; viability at 46 µM [39]: > 70%; half-life [36]: 58 h; IC50 ([22]; read-out: IC50): 23.8 µM
